A selection: hits, their analogues and other compounds. The true share with any hit is near 3%.
MITF act = MITF TRPM1 promoter activation in melanoma cells. SK-MEL-5 TRPM1-promoter luciferase, 24 h; % of positive control, neutral wells = 0. activation, % at 12.5 µM. hit rate 0.75% among 300,000. AID 588334;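 active = mean activation of at least 80% with every replicate also reaching 80%; inconclusive = mean reaches 80% but some replicate falls short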;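 note: 0% = neutral control wells and 100% = parthenolide positive control wells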
esBAF inh = blocks esBAF chromatin remodeling in mouse ES cells; reporter increase, % at 12.5 µM; Bmi1-luciferase knock-in reporter, 24 h; 100% = twice the neutral-well signal; hit rate 2% among 350,000; in the data active = activation above about 40%; inconclusive = no clear call, values can overlap the other calls;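 note: 0% = median of the plate's neutral control wells and 100% = double that signal; a rise in the Bmi1 reporter signal indicates esBAF inhibition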
XiGFP reactiv = reactivates the inactive X chromosome in mouse fibroblasts; XiGFP mouse fibroblasts, % GFP-positive cells imaging, 3 d; cells co-treated with 5-aza-dC sensitizer; scaled so ellipticine positive control = 100%; activation, % at 7.58 µM; hit rate 0.055% among 360,000; AID 743238;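 active = mean normalized replicate activation at least 10% and every replicate at or above 10%; inconclusive = only one of the two criteria met; inactive = mean below 10% and not all replicates reach 10%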;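 note: 0% = median of on-plate neutral control wells and 100% = ellipticine 6 µM median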
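material = 68-5-11 XiGFP fibroblast line | medium = DMEM plus 5-aza-dC sensitizer | schedule = 3 days compound exposure | benchmarks = positive control ellipticine, 6 µM final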
NSD2 HMT inh = blocks human histone methyltransferase NSD2; inhibition, % at 12.5 µM; NSD2 peptide methylation, AlphaScreen, 120 min; hit rate 0.54% among 310,000; O96028; in the data active = inhibition above about 50%
Wnt bcat act = activators of Wnt/beta-catenin signaling; Wnt/beta-catenin reporter cell assay, activator, plate reader; activation, % at 9.35 µM; hit rate 1.2% among 300,000; in the data active = activation above about 30%, passing the limit was not always enough; inconclusive = no clear call, values can overlap the other calls;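 note: 0% = neutral control wells and 100% = positive control wells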
Casp6 inh = blocks human caspase-6 cleavage activity | P55212 | purified caspase-6, Z-VEID-R110 cleavage fluorescence | inhibition, % at 12.5 µM | hit rate 0.53% among 350,000 | AID 686996;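 active = mean inhibition across replicates at least about 35%, with every replicate also reaching that limit, limit read from the data; inconclusive = only one of the two criteria met; inactive = neither criterion met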;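 note: 0% = median of neutral control wells and 100% = no fluorescence left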
Target sequence (P55212 24-179 limits assumed): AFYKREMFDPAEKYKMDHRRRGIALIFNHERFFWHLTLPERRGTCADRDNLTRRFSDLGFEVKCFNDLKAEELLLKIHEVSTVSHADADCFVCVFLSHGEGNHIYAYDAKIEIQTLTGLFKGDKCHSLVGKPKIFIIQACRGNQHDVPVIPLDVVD
Target sequence (P55212 194-293 limits assumed): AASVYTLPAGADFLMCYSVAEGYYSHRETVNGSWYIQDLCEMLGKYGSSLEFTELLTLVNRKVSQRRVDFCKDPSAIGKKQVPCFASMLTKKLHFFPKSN
Numbers without * were called inactive.

How did Cc1ccc(OCc2cc(C(=O)NCc3ccc(OC(F)(F)F)cc3)no2)cn1 do in these assays?
MITF act: 7; esBAF inh: 17; XiGFP reactiv: 0; NSD2 HMT inh: 2; Wnt bcat act: -3; Casp6 inh: 0

What do the screens show for `Oc1ccccc1-c1csc(-c2ccccc2)n1`?
MITF act: 47; esBAF inh: 77*; XiGFP reactiv: 0; NSD2 HMT inh: -4; Wnt bcat act: 14; Casp6 inh: 1

What do the screens show for `N#Cc1cc2ccccc2nc1N`?
MITF act: -10; XiGFP reactiv: 0; NSD2 HMT inh: -3; Wnt bcat act: 0; Casp6 inh: -2

How did COCC(=O)N(C)C[C@@H]1Oc2cc(C#C[C@@H](C)O)ccc2S(=O)(=O)N([C@H](C)CO)C[C@H]1C do in these assays?
esBAF inh: -1; XiGFP reactiv: -1; Casp6 inh: 2

What do the screens show for `CC(=O)c1ccc(OCc2cc(C(=O)N(C)Cc3ccccn3)no2)cc1`?
MITF act: 99*; esBAF inh: 104*; XiGFP reactiv: 0; NSD2 HMT inh: -1; Wnt bcat act: 19; Casp6 inh: 1

How did CC1(C)CC(=O)C(C=Nc2cccnc2/N=C/C2=C(O)CC(C)(C)CC2=O)=C(O)C1 do in these assays?
MITF act: 0; XiGFP reactiv: 0; NSD2 HMT inh: -7; Wnt bcat act: 6; Casp6 inh: 41*

How did CCc1ccccc1-n1c(SCC(=O)N2CCCC2)nnc1-c1ccccn1 do in these assays?
MITF act: 1; esBAF inh: -3; Wnt bcat act: 65*

What do the screens show for `Cc1ccccc1N1CC(C(=O)NC2CCCC2)CC1=O` (stereo not drawn)?
MITF act: 2; esBAF inh: -7; XiGFP reactiv: 0; NSD2 HMT inh: -6; Wnt bcat act: -1; Casp6 inh: 3

What do the screens show for `Cc1noc(C)c1S(=O)(=O)N(C)C[C@@H]1OCCCC[C@@H](C)Oc2ccc(NS(=O)(=O)c3ccc(F)cc3)cc2C(=O)N([C@H](C)CO)C[C@@H]1C`?
esBAF inh: -3; XiGFP reactiv: 0

Results for CCOc1ccc(Nc2nc3c(c(=O)[nH]2)CCCC3)cc1 ?
MITF act: 28; esBAF inh: 14; NSD2 HMT inh: 7; Wnt bcat act: 19

What do the screens show for `N#Cc1c(-c2ccccc2)nc(-c2ccccc2)[nH]c1=O`?
esBAF inh: -10; NSD2 HMT inh: 0; Wnt bcat act: 0

How did CC(C)Cn1c(N)c(C(=O)COC(=O)c2ccc(O)cc2)c(=O)n(C)c1=O do in these assays?
MITF act: -7; XiGFP reactiv: 0; NSD2 HMT inh: 0; Wnt bcat act: -4; Casp6 inh: 1

How did N#Cc1c(SCC(=O)Nc2ccccc2C(F)(F)F)sc2c(O)cc(=O)[nH]c12 do in these assays?
MITF act: 12; esBAF inh: 0; XiGFP reactiv: 0; NSD2 HMT inh: 13; Wnt bcat act: -1; Casp6 inh: 43*

What do the screens show for `CCOC(=O)c1ccc(-n2ncc(C(=O)OCC)c2N)cc1`?
MITF act: 0; esBAF inh: 21; NSD2 HMT inh: -1; Wnt bcat act: 0

Results for CCCCOC(=O)Nc1ccc(C(=O)OC)cc1 ?
MITF act: 64; esBAF inh: 79*; NSD2 HMT inh: -1; Wnt bcat act: 53*

Results for COCCNc1nc(-c2ccc(OC)cc2)c(-c2ccc(OC)cc2)s1 ?
MITF act: 10; XiGFP reactiv: 0; NSD2 HMT inh: -1; Wnt bcat act: 1; Casp6 inh: 92*

Results for CNc1cc(-c2ccc(OC)nc2)ncn1 ?
esBAF inh: 50*; XiGFP reactiv: 0; NSD2 HMT inh: 5; Wnt bcat act: 20; Casp6 inh: 1

Results for CC(C)c1ccc(NC(=O)COC(=O)CC2CCCC2)cc1 ?
esBAF inh: 11; XiGFP reactiv: 0; NSD2 HMT inh: -4; Wnt bcat act: 2; Casp6 inh: -1

What do the screens show for `O=C(CSc1nc2ccccc2s1)c1ccc(O)cc1O`?
MITF act: 41; esBAF inh: 51*; XiGFP reactiv: 0; NSD2 HMT inh: 1; Wnt bcat act: 0; Casp6 inh: 1

What do the screens show for `CO[C@H](CN(C)S(=O)(=O)c1cccc(Cl)c1)[C@@H](C)CN([C@H](C)CO)S(=O)(=O)c1cccc(Cl)c1`?
esBAF inh: -8; XiGFP reactiv: 0; Casp6 inh: -4

Results for Clc1cccc(N/N=C/c2ccncc2)c1 ?
MITF act: 101*; XiGFP reactiv: 0; NSD2 HMT inh: 1; Wnt bcat act: 9

How did c1cncc(CSc2ccc(-c3cccnc3)nn2)c1 do in these assays?
MITF act: 23; esBAF inh: 24; XiGFP reactiv: 0; NSD2 HMT inh: -3; Wnt bcat act: 5; Casp6 inh: 1

Results for CCOC(=O)c1oc2cccc(O)c2c1C ?
esBAF inh: 48*; NSD2 HMT inh: -1

Results for c1cnc(SCCOc2cccc3ccccc23)nc1 ?
MITF act: 106*; NSD2 HMT inh: 0

How did COCCn1c(/C=C/c2ccccc2)nc2ccccc21 do in these assays?
MITF act: 97*; esBAF inh: 37*; XiGFP reactiv: 0; NSD2 HMT inh: -8; Wnt bcat act: 13; Casp6 inh: 2

How did CCN(CC)c1ccc(C(=C2C=CC(=[N+](CC)CC)C=C2)c2ccccc2)cc1 do in these assays?
MITF act: -108; XiGFP reactiv: 0; NSD2 HMT inh: 27; Wnt bcat act: -6; Casp6 inh: 3

What do the screens show for `C[C@@H]1CN([C@H](C)CO)C(=O)c2cccc(NC(=O)Nc3ccc4c(c3)OCO4)c2O[C@H]1CN(C)Cc1ccc(-c2ccccc2)cc1`?
esBAF inh: 3; XiGFP reactiv: 0; Casp6 inh: -4

What do the screens show for `Cc1c(C(=O)OCC(=O)N(CC(C)C)c2c(N)n(Cc3ccccc3)c(=O)[nH]c2=O)oc2ccccc12`?
MITF act: 1; esBAF inh: 5; XiGFP reactiv: 0; NSD2 HMT inh: 0; Wnt bcat act: 1; Casp6 inh: 46*

What do the screens show for `CO[C@@H]1CN(C)C(=O)c2cc(NC(C)=O)ccc2OC[C@H](C)N(C(=O)C2CCCCC2)C[C@H]1C`?
XiGFP reactiv: 0

What do the screens show for `O=C(O)c1ccc(/C=C2\CCCc3c2nc2ccccc2c3C(=O)O)cc1`?
MITF act: -8; esBAF inh: -2; XiGFP reactiv: 0; NSD2 HMT inh: 4; Wnt bcat act: 0

How did CN1c2ccc(-c3cccc(C#N)c3)cc2[C@@H]2[C@@H](CCN2S(=O)(=O)c2ccccc2)[C@@H]1CO do in these assays?
esBAF inh: 9; XiGFP reactiv: 1; Casp6 inh: -1
